pEC50, pIC50: −log10 of the molar value.
How the values were obtained:
[1] = Cytotoxicity against MDCK cells assessed as minimum compound concentration required to causes microscopically detectable alteration of normal cell morphology; type: cell-based, Canis lupus familiaris; conditions: dog
Outline: (§1)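 Confluent, non-proliferating cell cultures were exposed to the compounds. The endpoint was the minimum concentration producing a microscopically detectable alteration of normal cell morphology.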

Plasmodium falciparum [2] = experiment: Ratio of chloroquine IC50 to compound IC50 for chloroquine-sensitive Plasmodium falciparum 3D7; type: functional
Plasmodium falciparum [3] = experiment: Ratio of chloroquine IC50 to compound IC50 for chloroquine-sensitive Plasmodium falciparum K1; type: functional
Sindbis virus = experiment: Antiviral activity against Sindbis virus infected in african green monkey Vero cells assessed as inhibition of virus-induced cytopathogenicity after 4 days; type: functional, organism-based; conditions: 96 h
Outline: (§2)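 Confluent HEL, Vero or HeLa monolayers were inoculated with 100 CCID50 of virus in the presence of varying concentrations of compound. Cytopathicity was scored when it reached completion in untreated, virus-infected control cultures.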

Human alphaherpesvirus 1 [4] = experiment: Antiviral activity against HSV1 KOS infected in HEL cells assessed as inhibition of virus-induced cytopathogenicity after 4 days; type: functional, organism-based; conditions: Human alphaherpesvirus 1, KOS, 96 h
Outline: (§3)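 Confluent HEL or HeLa monolayers infected with 100 CCID50 of virus in the presence of varying compound concentrations.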

Human alphaherpesvirus 1 [5] = experiment: Antiviral activity against thymidine kinase-deficient acyclovir-resistant HSV1 KOS infected in HEL cells assessed as inhibition of virus-induced cytopathogenicity after 4 days; type: functional, organism-based; conditions: Human alphaherpesvirus 1, KOS, 96 h; outline: as §3
[6] = Cytotoxicity against human HEL cells assessed as minimum compound concentration required to causes microscopically detectable alteration of normal cell morphology; type: cell-based; outline: as §1
[7] = tested on: Respiratory syncytial virus; experiment: Antiviral activity against Respiratory syncytial virus infected in human HeLa cells assessed as inhibition of virus-induced cytopathogenicity after 4 days; type: functional, organism-based; conditions: 96 h; outline: as §2
Influenza A virus = experiment: Antiviral activity against Influenza A virus H3N2 infected in MDCK cells assessed as reduction visual scoring of virus-induced cytopathogenicity after 4 days; type: functional, organism-based; conditions: 96 h
Outline: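 MDCK monolayers infected with 100 CCID50 of influenza A (H1N1 or H3N2) or influenza B, with varying compound concentrations. Cytopathicity read when untreated infected controls reached complete CPE.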

Influenza B virus = experiment: Antiviral activity against Influenza B virus infected in MDCK cells assessed as inhibition of virus-induced cytopathogenicity after 4 days by colorimetric formazan-based MTS assay; type: functional, organism-based; conditions: 96 h
Human alphaherpesvirus 3 = experiment: Antiviral activity against […] expressing thymidine kinase infected in HEL cells assessed as reduction of virus plaque formation after 4 days; type: functional, cell-based; conditions: Human alphaherpesvirus 3, strain Oka vaccine, 96 h
Felid alphaherpesvirus 1 = experiment: Antiviral activity against Feline herpesvirus infected in cat CRFK cells assessed as inhibition of virus-induced cytopathic effect after 4 days by colorimetric formazan-based MTS assay; type: functional, organism-based; conditions: Felid alphaherpesvirus 1, CRFK, 96 h
[8] = tested on: Human immunodeficiency virus 1; experiment: Antiviral activity against HIV1 infected in human CEM cells assessed as inhibition of virus-induced cytopathic effect after 4 days; type: functional, organism-based; conditions: Human immunodeficiency virus 1, CCRF-CEM, 96 h
Outline: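 CEM T-lymphocytes (~3 × 10^5 cells/ml) were infected with HIV-1 IIIB or HIV-2 ROD at ~100 CCID50, then immediately plated with a range of compound concentrations. Giant cell formation was scored microscopically after 4 days at 37 °C. Cytostatic activity was tested in parallel in uninfected CEM cells.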

Heme [9] = experiment: Binding affinity to monomeric heme in HEPES buffer at pH 5.6 by spectrophotometric analysis
Heme [10] = experiment: Binding affinity to monomeric heme in HEPES buffer at pH 7.5 by spectrophotometric analysis
Outline: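 Monomeric hemin (2.4 μM, 40% DMSO in water) was titrated with compound (0–70 μM) added from DMSO stocks, with absorbance read at 402 nm after each addition. Buffer was HEPES (pH 7.4) for the neutral condition and MES ([…]) for the pH 5.6 condition. Stoichiometry was by Job's method and log K by HypSpec fitting.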

[11] = Inhibition of beta-hematin formation assessed as Ferriprotoporphyrin IX biomineralisation after 24 hrs; type: functional
Outline: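 Hemin (0.5 mg/ml in DMSO) was mixed with 0.5 M sodium acetate pH 4.4 and compound, then incubated for 24 h at 37 °C. The pellet was washed with DMSO to remove unreacted hemin and dissolved in 0.1 N NaOH, with A405 read. Percent inhibition was taken versus solvent control, and IC50 by curve fitting.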

Nucleic Acid = experiment: Binding affinity to Escherichia coli pUC18 DNA by spectrofluorometric analysis; type: nucleic-acid assay
Outline: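 Steady-state fluorescence titration at ambient temperature: compound held at 30 μM while DNA was varied (0.3–70 μM), working solutions diluted in methanol. Excitation 320 nm, emission 380 nm, slit 5 nm. Log K was calculated from quenching of the 380 nm emission.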

**Q.** For `Cc1nc(NCCCCNc2ccnc3cc(Cl)ccc23)nc(-c2ccccc2[N+](=O)[O-])c1C(=O)OC(C)C`, which MCC [1] is on record?
**A.** Its MCC is 4000 nM.

**Q.** And the “Ratio IC50” value (Plasmodium falciparum [2])?
**A.** The value was 56.

**Q.** And the “Ratio IC50” value (Plasmodium falciparum [3])?
**A.** Its value is 56.

**Q.** And the pEC50 (Sindbis virus)?
**A.** Its pEC50 is < 4.70.

**Q.** And the pEC50 (Human alphaherpesvirus 1 [4])?
**A.** Its pEC50 is < 5.40.

**Q.** And the pEC50 (Human alphaherpesvirus 1 [5])?
**A.** The pEC50 was < 5.40.

**Q.** And the MCC [6]?
**A.** Its MCC is 20 µM.

**Q.** And the pEC50 [7]?
**A.** The pEC50 was < 4.70.

**Q.** And the pEC50 (Influenza A virus)?
**A.** Its pEC50 is < 6.10.

**Q.** And the pEC50 (Influenza B virus)?
**A.** Its pEC50 is < 6.10.

**Q.** And the pEC50 (Human alphaherpesvirus 3)?
**A.** The pEC50 was 5.40.

**Q.** And the pEC50 (Felid alphaherpesvirus 1)?
**A.** Its pEC50 is < 4.70.

**Q.** What about the pEC50 [8] of the same compound?
**A.** The pEC50 was < 5.70.

**Q.** What about the log Ks (Heme [9]) of the same compound?
**A.** Its log Ks is 4.97.

**Q.** And the log Ks (Heme [10])?
**A.** Its log Ks is 5.08.

**Q.** And the pIC50 [11]?
**A.** Its pIC50 is 5.70.

**Q.** What about the inhibition [11] of the same compound?
**A.** The inhibition was “Dose-dependent effect”.

**Q.** And the log Ks (Nucleic Acid)?
**A.** Its log Ks is 5.27.

**Q.** Which MCC [1] does the source give for `CCOC(=O)c1c(C)nc(NCCCCNc2ccnc3cc(Cl)ccc23)nc1-c1ccccc1` here?
**A.** The MCC was 800 nM.

**Q.** What about the pEC50 (Sindbis virus) of the same compound?
**A.** The pEC50 was < 4.00.

**Q.** And the pEC50 (Human alphaherpesvirus 1 [4])?
**A.** Its pEC50 is < 4.00.

**Q.** What about the pEC50 (Human alphaherpesvirus 1 [5]) of the same compound?
**A.** The pEC50 was < 4.00.

**Q.** And the MCC [6]?
**A.** Its MCC is > 20 µM.

**Q.** And the pEC50 [7]?
**A.** Its pEC50 is < 4.00.

**Q.** What about the pEC50 (Influenza A virus) of the same compound?
**A.** The pEC50 was < 6.80.

**Q.** What about the pEC50 (Influenza B virus) of the same compound?
**A.** The pEC50 was < 6.80.

**Q.** And the pEC50 (Human alphaherpesvirus 3)?
**A.** Its pEC50 is 5.40.

**Q.** What about the pEC50 (Felid alphaherpesvirus 1) of the same compound?
**A.** Its pEC50 is < 5.40.

**Q.** And the pEC50 [8]?
**A.** The pEC50 was < 5.70.

**Q.** What about the log Ks (Heme [9]) of the same compound?
**A.** Its log Ks is 5.28.

**Q.** And the log Ks (Heme [10])?
**A.** Its log Ks is 6.02.
